According to ChEMBL document CHEMBL4007436, “Synthesis of Novel Synthetic Vitamin K Analogues Prepared by Introduction of a Heteroatom and a Phenyl Group That Induce Highly Selective Neuronal Differentiation of Neuronal Progenitor Cells” (2017):
Calls of active or inactive are those of the source. No cut-off for these calls is given here.

Columns and labels:
[1] = Induction of neuronal differentiation in C57BL/6J mouse neuronal progenitor cells assessed as fold increase in Map2/beta-actin mRNA level at 1 uM treated for every second day for 4 days by RT-PCR analysis relative to control; assay type: functional, Neuronal progenitor cell
Outline: (§1)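 C57BL/6J E14 mouse cerebral neural stem cells were cultured 24 h after seeding. They were then treated with 1 µM analogue or ethanol control for 4 days, dosed every second day. mRNA was extracted, and Map2, Gfap and β-actin were quantified by real-time PCR. Map2/β-actin or Gfap/β-actin ratios were normalized to the EtOH control (set at 1.0). Values are means of three independent experiments; significance by Dunnett's t-test.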

Neuronal progenitor cell [2] = assay: Induction of neuronal differentiation in C57BL/6J mouse neuronal progenitor cells assessed as expression of Map2 at 1 uM treated for every second day for 4 days measured after 48 hrs by DAPI-staining based immunofluorescence method; assay type: functional
Outline: (§2)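 Neural stem cells taken from embryonic day 14 cerebrum of C57BL/6J mice, dispersed with trypsin/DNase I at 37 °C, seeded and grown 1 day at 37 °C, 5% CO2. Medium replaced with 10% FCS DMEM (low glucose) containing 1 µM analogue; ethanol at 0.1% as control. After 48 h, cells permeabilized with 0.2% Triton X-100. Staining used anti-Map2 (CF594, red) and anti-Gfap (CF488A, green), each overnight at 4 °C, with DAPI nuclei, then fluorescence microscopy.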

Neuronal progenitor cell [3] = assay: Induction of neuronal differentiation in C57BL/6J mouse neuronal progenitor cells assessed as expression of Gfap at 1 uM treated for every second day for 4 days measured after 48 hrs by DAPI-staining based immunofluorescence method; assay type: functional; outline: as §2
Neuronal progenitor cell [4] = assay: Induction of neuronal differentiation in C57BL/6J mouse neuronal progenitor cells assessed as increase in relative ratio of Map2/Gfap mRNA level at 1 uM treated for every second day for 4 days by RT-PCR analysis relative to control; assay type: functional, cell-based
Outline: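 E14 C57BL/6J mouse cerebral neural progenitor cells were treated with 1 µM analogue or ethanol every second day for 4 days. Map2 and Gfap mRNA (each relative to β-actin) were measured by real-time PCR. The Map2/Gfap ratio was calculated and normalized to the EtOH control (set at 1.0).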

Neuronal progenitor cell [5] = assay: Induction of neuronal differentiation in C57BL/6J mouse neuronal progenitor cells assessed as increase in Map2/beta actin mRNA level at 1 uM treated for every second day for 4 days by RT-PCR analysis relative to control; assay type: functional, cell-based; outline: as §1
Neuronal progenitor cell [6] = assay: Induction of neuronal differentiation in C57BL/6J mouse neuronal progenitor cells assessed as increase in Gfap/beta-actin mRNA level at 1 uM treated for every second day for 4 days by RT-PCR analysis relative to control; assay type: functional, cell-based; outline: as §1

SMILES | fold change (FC) [1] | Activity (Neuronal progenitor cell [2]) | Activity (Neuronal progenitor cell [3]) | Activity (Neuronal progenitor cell [4]) | Activity (Neuronal progenitor cell [5]) | Activity (Neuronal progenitor cell [6])
CC1=C(C/C=C(\C)CC/C=C(\C)CNc2ccc(F)cc2)C(=O)c2ccccc2C1=O | > 2 | Active | inactive | Active |  | 
CC1=C(C/C=C(\C)CC/C=C(\C)CNc2ccccc2)C(=O)c2ccccc2C1=O |  |  |  |  | Active | 
CC(C)=CCC/C(C)=C/CC/C(C)=C/CC/C(C)=C/CC1=C(C)C(=O)c2ccccc2C1=O [MENATETRENONE] | >2 | Active | Active |  |  | Active
CC1=C(C/C=C(\C)CC/C=C(\C)CC/C=C(\C)COc2ccccc2)C(=O)c2ccccc2C1=O |  |  |  |  | Active | 
CC1=C(C/C=C(\C)CC/C=C(\C)CC/C=C(\C)COc2cccc(C)c2)C(=O)c2ccccc2C1=O |  | Active | inactive | Active | Active | 
